As a reminder, the Ki is the dissociation constant of the complex between target and ligand, obtained from inhibition or displacement.

Data set [1] addresses T1, Adenosine receptor A1 (Homo sapiens) (UniProt P30542).
T1 sequence (whole entry): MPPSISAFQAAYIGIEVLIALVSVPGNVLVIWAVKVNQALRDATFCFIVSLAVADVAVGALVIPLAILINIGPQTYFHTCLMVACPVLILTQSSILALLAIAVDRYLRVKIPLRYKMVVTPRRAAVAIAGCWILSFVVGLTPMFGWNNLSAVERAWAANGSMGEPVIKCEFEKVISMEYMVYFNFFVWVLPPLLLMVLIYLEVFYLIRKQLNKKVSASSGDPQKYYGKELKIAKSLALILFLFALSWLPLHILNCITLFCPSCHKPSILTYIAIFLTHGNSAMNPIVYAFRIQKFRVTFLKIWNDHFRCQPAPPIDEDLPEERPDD
Description: Displacement of [3H]R-PIA from human recombinant adenosine A1 receptor expressed in CHO cells at 20 uM after 60 mins by scintillation counting. It is filed as cell-based. (Displacement assays read how much labelled ligand stays bound in the presence of the test substance.)

For data set [2], the target named is T2, Adenosine receptor A3 (Homo sapiens) (UniProt P0DMS8).
T2 sequence (whole entry): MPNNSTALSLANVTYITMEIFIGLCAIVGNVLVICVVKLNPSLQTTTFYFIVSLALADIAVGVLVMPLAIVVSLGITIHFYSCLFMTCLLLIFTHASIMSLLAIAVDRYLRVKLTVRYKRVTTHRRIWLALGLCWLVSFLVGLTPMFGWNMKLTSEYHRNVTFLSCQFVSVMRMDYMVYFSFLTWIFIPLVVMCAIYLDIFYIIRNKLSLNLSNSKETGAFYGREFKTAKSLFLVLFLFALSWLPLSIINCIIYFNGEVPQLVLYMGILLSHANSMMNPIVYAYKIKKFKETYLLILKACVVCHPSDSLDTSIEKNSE
The data set is described as follows: Displacement of [125I]I-AB-MECA from human recombinant adenosine A3 receptor expressed in CHO cells at 20 uM after 60 mins by gamma counting.

Data set [3] is described as follows: Colloidal aggregation at 10 uM by dynamic light scattering assay. It counts as physicochemical. The method in brief: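 Compounds diluted from concentrated DMSO stocks into filtered 50 mM KPi, pH 7.0; particle formation checked by dynamic light scattering with 826.6 nm laser at 100% power, detector angle 90°.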
The next data set has as its target Adenosine receptor A2a (Homo sapiens, UniProt P29274). The data set is described as follows: Displacement of [3H]CGS21680 from human recombinant adenosine A2A receptor expressed in HEK293 cells after 60 mins by scintillation counting. It counts as cell-based.
The species entered for data set [4] is Homo sapiens. The data set is described as follows: Selectivity ratio of Ki for human recombinant adenosine A3 receptor to KI for human recombinant adenosine A2A receptor.
Data set [5] is described as follows: Inhibition of beta-lactamase AmpC preincubated for 5 mins before substrate addition by spectrophotometry. The method in brief: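 In 50 mM potassium phosphate pH 7.0, 1 nM enzyme incubated 5 min with compound at 10 μM (0.1% DMSO); CENTA added to 92 μM final; absorbance at 405 nm followed for 5 min; duplicates with DMSO controls.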
Data set [6] deals with Cruzipain (Trypanosoma cruzi) (UniProt P25779). Description: Inhibition of Trypanosoma cruzi cruzain at 10 uM preincubated for 5 mins before substrate addition by spectrophotometry. Particulars: in the assay text read “spectrofluorimetry” for “spectrophotometry”. The method, boiled down: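 Enzyme (0.8 nM) preincubated with compound 5 min in 100 mM sodium acetate pH 5.5, 5 mM DTT, with and without 0.1% Triton X-100; started with Z-FR-AMC (2.5 μM final, enzyme 0.4 nM final), 0.5% DMSO; fluorescence ex 355/em 460 nm over 5 min; duplicates, DMSO controls.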

The species entered for data set [7] is Homo sapiens. Description: Selectivity ratio of Ki for human recombinant adenosine A1 receptor to KI for human recombinant adenosine A2A receptor.

The structures appear in SMILES notation. Activity calls are given as the source filed them. No cut-off for these calls is given here.

Sequence of Adenosine receptor A2a (P29274 whole entry): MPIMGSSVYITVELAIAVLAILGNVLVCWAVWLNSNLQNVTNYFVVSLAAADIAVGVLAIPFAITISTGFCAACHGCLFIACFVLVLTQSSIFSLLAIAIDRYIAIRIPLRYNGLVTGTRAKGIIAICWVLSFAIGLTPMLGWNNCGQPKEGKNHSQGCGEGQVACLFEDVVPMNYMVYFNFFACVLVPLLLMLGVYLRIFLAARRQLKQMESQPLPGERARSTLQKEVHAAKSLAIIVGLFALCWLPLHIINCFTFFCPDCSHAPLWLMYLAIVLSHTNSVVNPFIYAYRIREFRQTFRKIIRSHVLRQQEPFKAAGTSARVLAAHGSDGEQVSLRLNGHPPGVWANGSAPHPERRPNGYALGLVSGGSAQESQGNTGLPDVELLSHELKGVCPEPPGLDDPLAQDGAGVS
Sequence of Cruzipain (Trypanosoma cruzi) (P25779 123-467 limits assumed): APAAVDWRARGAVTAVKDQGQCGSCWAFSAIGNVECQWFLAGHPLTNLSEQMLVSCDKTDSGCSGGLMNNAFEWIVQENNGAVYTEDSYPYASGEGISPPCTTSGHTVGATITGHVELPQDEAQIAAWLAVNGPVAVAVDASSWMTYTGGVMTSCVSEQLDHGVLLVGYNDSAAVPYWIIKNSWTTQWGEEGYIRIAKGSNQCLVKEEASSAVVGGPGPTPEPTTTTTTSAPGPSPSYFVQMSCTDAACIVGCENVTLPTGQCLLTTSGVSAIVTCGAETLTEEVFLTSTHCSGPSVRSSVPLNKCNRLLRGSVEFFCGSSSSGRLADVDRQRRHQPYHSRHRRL

For `Cc1cc(C)nc(NC(=N)NCCc2ccsc2)n1`, the Activity turned out to be 3% in data set [1] and 21% in data set [2].

In the case of `Cc1cccc(O[C@H](C)C(=O)Nc2nnc(-c3ccccc3)[nH]2)c1`, the Activity result in data set [3] is given as “Not Active”.

In the case of `NC(=NCCc1c[nH]c2ccccc12)Nc1ncccn1`, on Adenosine receptor A2a, the inhibition constant Ki is 5.9 µM.

On to `Cc1cc(C)nc(NC(N)=NCCc2c[nH]c3ccc(F)cc23)n1`, for which, at Adenosine receptor A2a, the Ki amounted to 0.2 µM. The outcome in data set [3] was Active.

`Cc1cc(C)nc(NC(=N)NCCc2c[nH]c3ccc(F)cc23)n1`: the Activity is 25% in data set [1] and 18% in data set [2]. Further, the Ratio Ki in the data set listed under Homo sapiens [4] and in the data set filed under Homo sapiens [7] was 50 throughout. In data set [5], the inhibition entry is “inactive”. Besides, the outcome in data set [6] was Active.

As for `CNc1ccccc1C(=O)/N=C(\N)Nc1nc(C)c2ccccc2n1`, the Activity came out at 15% in data set [1] and 8% in data set [2]. Further, on Adenosine receptor A2a, the Ki came out at 8.8 µM.

Take `COc1ccc(-c2cc(=O)[nH]c(Nc3ccccc3)n2)cc1OC`: the Activity in data set [1] came to 4%; in data set [2], 37%. In addition, the inhibition constant Ki on Adenosine receptor A2a came out at 3.6 µM.

Take `Cc1cc(C)nc(NC(N)=NCCc2ccsc2)n1`: the inhibitory constant (Ki) on Adenosine receptor A2a is 0.4 µM.

In the case of `COc1ccc2c(CCNC(=N)Nc3nc(C)cc(C)n3)c[nH]c2c1`, the Activity is 5% in data set [1] and 20% in data set [2]. Also, the inhibition constant Ki at Adenosine receptor A2a is 0.6 µM.

Take `Cc1cccc(Nc2nc3c([nH]2)c(=O)n(C)c(=O)n3C)c1`: the results for the Activity in data set [1] and in data set [2] were 6% and 17%, respectively. Further, on Adenosine receptor A2a, the inhibition constant Ki was determined as 1.2 µM.

As for `Cc1cccc(O[C@H](C)C(=O)Nc2nc(-c3ccccc3)n[nH]2)c1`, in data set [5], the inhibition entry was “inactive”. In addition, the result in data set [6] was inactive.

`COc1ccc2c(c1)oc1c(-c3ccncc3)c(C#N)c(N)c(C#N)c12`: the Activity was 5% in data set [1], 28% in data set [2] and “Not Active” in data set [3]. The inhibitory constant (Ki) on Adenosine receptor A2a worked out at 2.7 µM. For the same compound, the result in data set [6] was inactive.

`Cc1ccc2nc(Nc3nc(C)cc(C)n3)[nH]c2c1`: the Activity in data set [1] was 12%; in data set [2] it was 15%; in data set [3], “Not Active”. In addition, at Adenosine receptor A2a, the Ki was determined as 1.3 µM. The outcome in data set [6] was inactive.

With `Cc1cc(C)nc(NC(=N)NCCc2c[nH]c3ccccc23)n1`, the Activity in data set [1] was 19%; in data set [2] it was 16%. The Ki at Adenosine receptor A2a amounted to 0.4 µM.

Take `N=C(NCCc1c[nH]c2ccccc12)Nc1ncccn1`: the Activity in data set [1] came to 4%; in data set [2], 8%.

Take `COc1ccc(CCNC(=N)Nc2nc(C)cc(C)n2)cc1`: the Activity in data set [1] worked out at 10%; in data set [2], 9%. Further, the inhibition constant Ki at Adenosine receptor A2a turned out to be 0.9 µM.
